For one experiment, the target named is Adrenergic receptor beta (Rattus norvegicus, UniProt P18090+P10608+P26255). Briefly: Antagonism of Beta adrenergic receptor in the isolated rat uterus. The experiment is classed as functional, tissue-based.
The next experiment addresses Histamine H2 receptor (Cavia porcellus, UniProt P47747). The experiment can be described thus: Competitive antagonism of Histamine H2 receptor in the isolated guinea pig atrium. The following applies: read-out: pA2 (converted). The experiment is classed as functional, tissue-based, Cardiac atrium. Put shortly: (§1)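 Isolated guinea pig right atrium; antagonism of the positive chronotropic response to histamine. Apparent KB from the Furchgott method: KB = antagonist concentration/(dose ratio − 1), using a single antagonist concentration that gave parallel dose-response shifts without lowering the maximum. Values are means of three to five preparations per antagonist.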

Another experiment deals with Histamine H1 receptor (Cavia porcellus, UniProt P31389). Briefly: Antagonism of Histamine H1 receptor in the isolated guinea pig ileum. The format is functional, tissue-based. The following applies: read-out: pA2 (converted). In outline: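 Isolated guinea pig ileum; contractile responses to histamine (H1) or methacholine (muscarinic) were tested for blockade.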
The next experiment is filed under the species Rattus norvegicus. The experiment can be described thus: Inhibition of gastric acid secretion in the pylorus-ligated rat (after 2h). The experiment is classed as functional. Conditions: Stomach. In outline:
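Pylorus-ligated rat, by a modified Shay procedure. Compound given subcutaneously at no fewer than five dose levels (three in one case), with at least five rats per dose.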

The species named for a further experiment is Cavia porcellus. The experiment can be described thus: Antagonism of the positive chronotropic action of histamine in the isolated guinea pig atrium. The experiment is classed as functional. The following applies: Cardiac atrium. In outline: as §1
Experiment [1] is described as follows: Potency ratio in pylorus-ligated rat relative to cimetidine (after 2h). The experiment is classed as functional.

These results are taken from ChEMBL document CHEMBL1122014, “1,2,5-thiadiazole 1-oxide and 1,1-dioxide derivatives. A new class of potent histamine H2-receptor antagonists” (J Med Chem, 1982).

The pA2 is the negative logarithm of the molar antagonist concentration that doubles the agonist concentration needed for the same response. The term ED50 denotes the midpoint of the dose-response relation. Read a low ED50 as greater potency.

Chain of Histamine H1 receptor (P31389 whole entry): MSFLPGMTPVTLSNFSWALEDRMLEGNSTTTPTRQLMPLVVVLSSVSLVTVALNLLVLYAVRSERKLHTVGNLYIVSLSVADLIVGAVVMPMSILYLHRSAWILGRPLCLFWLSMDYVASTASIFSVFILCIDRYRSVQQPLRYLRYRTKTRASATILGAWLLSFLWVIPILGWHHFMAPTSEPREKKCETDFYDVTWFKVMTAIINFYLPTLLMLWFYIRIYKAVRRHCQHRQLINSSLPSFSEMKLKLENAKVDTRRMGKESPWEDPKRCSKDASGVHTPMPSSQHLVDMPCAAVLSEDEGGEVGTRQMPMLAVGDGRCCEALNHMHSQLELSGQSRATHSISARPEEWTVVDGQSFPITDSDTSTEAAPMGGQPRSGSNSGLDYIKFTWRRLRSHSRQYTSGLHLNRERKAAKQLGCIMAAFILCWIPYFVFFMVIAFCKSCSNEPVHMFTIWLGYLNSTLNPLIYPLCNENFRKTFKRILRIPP
Chain of Histamine H2 receptor (P47747 whole entry): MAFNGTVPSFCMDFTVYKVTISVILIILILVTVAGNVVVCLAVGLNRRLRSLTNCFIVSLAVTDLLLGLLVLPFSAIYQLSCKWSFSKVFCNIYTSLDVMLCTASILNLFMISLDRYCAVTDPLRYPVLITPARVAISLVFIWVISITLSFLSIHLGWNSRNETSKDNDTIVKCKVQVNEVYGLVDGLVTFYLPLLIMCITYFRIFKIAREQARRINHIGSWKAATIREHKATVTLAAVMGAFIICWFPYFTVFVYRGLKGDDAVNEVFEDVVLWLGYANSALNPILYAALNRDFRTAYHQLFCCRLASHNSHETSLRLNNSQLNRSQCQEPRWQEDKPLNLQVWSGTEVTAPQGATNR

For the molecule `N=C(N)Nc1nc(CSCCNc2n[s+]([O-])nc2N)cs1` (centres undefined), the pA2 at Adrenergic receptor beta is 4.3. In addition, the Kb on Histamine H2 receptor is 25.1 nM; at Histamine H1 receptor, 126000 nM.
With `CNC1=NS(=O)(=O)N=C1NCCSCc1ccc(CN(C)C)s1`, it took a dose of 0.072 µmol/kg to reach the 50% effect level in the experiment filed under Rattus norvegicus (ED50). Also, the Kb in the experiment listed under Cavia porcellus came out at 140 nM. Further, the Ratio in experiment [1] came out at 94.
In the same order, the values of `CNC1=NS(=O)(=O)N=C1NCCSCc1[nH]cnc1C` are 131 µmol/kg, 11500 nM and 0.07.
In the same order, the values of `CN(C)Cc1cccc(OCCCNc2n[s+]([O-])nc2N)c1` (centres undefined) are 0.066 µmol/kg, 65 nM and 142.
As to `CN/C(=N\CCSCc1nc[nH]c1C)NC#N` [CIMETIDINE], the ED50 in the experiment listed under Rattus norvegicus turned out to be 9.4 µmol/kg. The same molecule showed a Kb in the experiment filed under Cavia porcellus of 1200 nM.
